Measurements published in publication PMC6468299 (Nucleic Acids Research, 2019).
Marks after values point to notes of the source that are not given here.

Key:
Assay type in all cases: biochemical
DNA polymerase β (Pol-β) = DNA polymerase β (Pol-β) (Homo sapiens, UniProt P06746); experiment: DNA polymerase inhibition assay, Pol-β; conditions: 1 h, 3H-dTTP incorporation
Summary of the method: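 Reactions contained 25 μM each dATP/dCTP/dGTP, 25 nM TTP plus 1 μCi ³H-TTP, 160 nM template/primer, and serially diluted test nucleotide (0–200 μM). Incubation was 1 h at 37°C. DNA was TCA-precipitated, washed and counted; inhibition was taken from reduced incorporation. ddNTPs served as positive control.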

[1] = target: Human mitochondrial RNA polymerase (POLRMT) (Homo sapiens, UniProt O00411); experiment: POLRMT primer extension
Human mitochondrial RNA polymerase (POLRMT), sequence (O00411 42-1230): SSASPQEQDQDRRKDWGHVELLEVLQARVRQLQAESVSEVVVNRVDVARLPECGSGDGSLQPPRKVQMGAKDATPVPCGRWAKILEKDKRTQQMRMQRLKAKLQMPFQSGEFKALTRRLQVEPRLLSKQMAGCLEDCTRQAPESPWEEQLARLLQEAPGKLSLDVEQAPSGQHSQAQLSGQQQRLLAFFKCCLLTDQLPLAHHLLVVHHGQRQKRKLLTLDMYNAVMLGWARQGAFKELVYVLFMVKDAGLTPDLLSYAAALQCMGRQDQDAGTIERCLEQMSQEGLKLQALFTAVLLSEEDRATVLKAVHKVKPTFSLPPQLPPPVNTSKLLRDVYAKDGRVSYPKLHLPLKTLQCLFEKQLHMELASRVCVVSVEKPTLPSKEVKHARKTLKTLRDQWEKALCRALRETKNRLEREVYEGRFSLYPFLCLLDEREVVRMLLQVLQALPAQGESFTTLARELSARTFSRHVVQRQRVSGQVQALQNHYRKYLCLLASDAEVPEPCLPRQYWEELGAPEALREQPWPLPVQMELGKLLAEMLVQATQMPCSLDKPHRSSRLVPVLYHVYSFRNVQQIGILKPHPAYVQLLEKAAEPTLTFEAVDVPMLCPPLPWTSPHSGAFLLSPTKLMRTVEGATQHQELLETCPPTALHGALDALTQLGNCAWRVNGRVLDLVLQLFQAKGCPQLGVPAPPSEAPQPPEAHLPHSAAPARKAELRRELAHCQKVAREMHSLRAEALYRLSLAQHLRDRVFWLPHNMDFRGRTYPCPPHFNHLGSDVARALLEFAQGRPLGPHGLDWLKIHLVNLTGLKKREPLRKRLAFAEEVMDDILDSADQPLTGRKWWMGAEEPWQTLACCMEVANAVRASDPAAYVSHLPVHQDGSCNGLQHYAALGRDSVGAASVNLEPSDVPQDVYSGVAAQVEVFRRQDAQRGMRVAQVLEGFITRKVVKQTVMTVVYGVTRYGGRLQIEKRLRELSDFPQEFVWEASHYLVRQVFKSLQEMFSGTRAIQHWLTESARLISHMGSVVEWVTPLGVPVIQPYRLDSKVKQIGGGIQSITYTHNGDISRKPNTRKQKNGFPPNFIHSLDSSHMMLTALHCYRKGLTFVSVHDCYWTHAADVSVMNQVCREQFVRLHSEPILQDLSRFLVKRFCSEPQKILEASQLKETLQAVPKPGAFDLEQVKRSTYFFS
Summary of the method: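 Reactions contained 200 nM DNA template, 25 nM Atto-425-labelled 12-mer RNA primer and 300 nM human POLRMT. Substrate was 1 mM NTP or 2′-F-NTP, or mixtures from 100:1 to 1:100 (1:1 both 1 mM). Products were resolved by fluorescence anion-exchange HPLC (ex 436/em 485 nm, pH 11 NaBr gradient). Products under 1.0% peak area were called not detected.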

DNA polymerase α (Pol-α) = target: T1, DNA polymerase α (Pol-α) (Homo sapiens, UniProt P09884); experiment: DNA polymerase inhibition assay, Pol-α; conditions: Pol-α; 1 h, 3H-dTTP incorporation
T1 sequence (P09884 1-1462): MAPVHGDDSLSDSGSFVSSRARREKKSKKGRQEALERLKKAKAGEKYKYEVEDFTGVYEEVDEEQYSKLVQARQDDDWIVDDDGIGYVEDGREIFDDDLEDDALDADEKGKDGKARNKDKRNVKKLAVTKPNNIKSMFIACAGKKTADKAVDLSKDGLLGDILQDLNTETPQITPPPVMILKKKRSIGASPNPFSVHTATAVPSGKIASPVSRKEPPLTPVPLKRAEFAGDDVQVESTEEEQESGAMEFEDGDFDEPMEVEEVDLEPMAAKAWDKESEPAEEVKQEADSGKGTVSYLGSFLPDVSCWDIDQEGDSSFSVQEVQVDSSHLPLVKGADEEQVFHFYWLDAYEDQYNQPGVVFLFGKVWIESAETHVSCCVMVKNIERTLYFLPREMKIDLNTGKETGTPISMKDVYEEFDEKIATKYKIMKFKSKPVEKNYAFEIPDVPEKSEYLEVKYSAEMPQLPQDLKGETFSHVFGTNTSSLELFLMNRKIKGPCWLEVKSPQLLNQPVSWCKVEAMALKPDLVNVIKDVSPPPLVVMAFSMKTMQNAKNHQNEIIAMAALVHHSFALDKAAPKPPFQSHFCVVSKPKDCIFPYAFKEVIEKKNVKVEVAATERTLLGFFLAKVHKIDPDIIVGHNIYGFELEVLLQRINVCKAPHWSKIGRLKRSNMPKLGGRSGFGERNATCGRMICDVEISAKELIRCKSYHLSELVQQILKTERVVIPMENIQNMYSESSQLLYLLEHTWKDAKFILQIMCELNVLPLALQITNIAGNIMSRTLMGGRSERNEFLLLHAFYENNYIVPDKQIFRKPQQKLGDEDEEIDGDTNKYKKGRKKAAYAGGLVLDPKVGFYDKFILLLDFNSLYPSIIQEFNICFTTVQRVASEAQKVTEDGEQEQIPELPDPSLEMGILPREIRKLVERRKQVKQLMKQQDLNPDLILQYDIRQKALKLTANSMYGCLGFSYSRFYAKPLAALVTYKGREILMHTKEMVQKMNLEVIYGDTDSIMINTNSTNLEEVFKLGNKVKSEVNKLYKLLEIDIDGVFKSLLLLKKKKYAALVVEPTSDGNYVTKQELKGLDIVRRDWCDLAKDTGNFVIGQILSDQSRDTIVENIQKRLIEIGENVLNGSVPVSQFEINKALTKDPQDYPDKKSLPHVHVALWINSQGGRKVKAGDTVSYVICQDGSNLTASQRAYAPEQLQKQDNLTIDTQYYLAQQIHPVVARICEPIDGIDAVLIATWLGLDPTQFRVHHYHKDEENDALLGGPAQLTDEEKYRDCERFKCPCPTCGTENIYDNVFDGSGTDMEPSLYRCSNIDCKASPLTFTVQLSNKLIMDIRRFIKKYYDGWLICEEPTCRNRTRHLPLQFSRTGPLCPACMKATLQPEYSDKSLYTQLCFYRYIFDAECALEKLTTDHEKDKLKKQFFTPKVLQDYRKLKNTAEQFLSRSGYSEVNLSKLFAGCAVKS

| Compound | IC50 (DNA polymerase β (Pol-β)) [µM] | IC90 (DNA polymerase β (Pol-β)) [µM] | % 2′-F product ([1]; F only) | % Native product ([1]; Native only (no 2′-F-NTP)) | % Native product ([1]; Native:F ratio 1:1) | % Native product ([1]; Native:F ratio 1:10) | % Native product ([1]; Native:F ratio 1:100) | IC50 (DNA polymerase α (Pol-α)) [µM] | IC90 (DNA polymerase α (Pol-α)) [µM] | % 2′-F product ([1]; Native:F ratio 1:1) | % 2′-F product ([1]; Native:F ratio 1:10) | % 2′-F product ([1]; Native:F ratio 1:100) |
| --- | --- | --- | --- | --- | --- | --- | --- | --- | --- | --- | --- | --- |
| Nc1ncnc2c1ncn2[C@@H]1O[C@H](COP(=O)(O)OP(=O)(O)OP(=O)(O)O)[C@@H](O)[C@H]1F [2′-F-ATP] | 175 | > 200 | 42.6^a % | 69.2^a % | 67.8^a % | 63.5^a % | 51.4^a % | > 200 | > 200 | ND (not detected (integration peak area <1.0%)) | ND (not detected (integration peak area <1.0%)) | ND (not detected (integration peak area <1.0%)) |
| Nc1ccn([C@@H]2O[C@H](COP(=O)(O)OP(=O)(O)OP(=O)(O)O)[C@@H](O)[C@H]2F)c(=O)n1 [2′-F-CTP] | > 200 | > 200 | 58.7^a % | 48.8^a % | 39.3^a % | 43.7^a % | 37.0^b % | > 200 | > 200 | ND (not detected (integration peak area <1.0%)) | ND (not detected (integration peak area <1.0%)) | 9.1^b % |
| Nc1nc2c(ncn2[C@@H]2O[C@H](COP(=O)(O)OP(=O)(O)OP(=O)(O)O)[C@@H](O)[C@H]2F)c(=O)[nH]1 [2′-F-GTP] | > 200 | > 200 | 78.9^a % | 95.0^a % | 96.4^a % | 83.4^a % | 69.2^b % | > 200 | > 200 | ND (not detected (integration peak area <1.0%)) | ND (not detected (integration peak area <1.0%)) | 8.9^b % |

The next compounds have a lower IC50 (DNA polymerase β (Pol-β)) than those just listed; values first:

| IC50 (DNA polymerase β (Pol-β)) [µM] | IC90 (DNA polymerase β (Pol-β)) [µM] | % 2′-F product ([1]; F only) | % Native product ([1]; Native only (no 2′-F-NTP)) | % Native product ([1]; Native:F ratio 1:1) | % Native product ([1]; Native:F ratio 1:10) | % Native product ([1]; Native:F ratio 1:100) | IC50 (DNA polymerase α (Pol-α)) [µM] | IC90 (DNA polymerase α (Pol-α)) [µM] | Compound | % 2′-F product ([1]; Native:F ratio 1:1) | % 2′-F product ([1]; Native:F ratio 1:10) | % 2′-F product ([1]; Native:F ratio 1:100) |
| --- | --- | --- | --- | --- | --- | --- | --- | --- | --- | --- | --- | --- |
| 91.6 | > 200 | 31.8^a % | 40.8^a % | 32^a % | 45.3^a % | 35.6^a % | > 200 | > 200 | O=c1ccn([C@@H]2O[C@H](COP(=O)(O)OP(=O)(O)OP(=O)(O)O)[C@@H](O)[C@H]2F)c(=O)[nH]1 [2′-F-UTP] | ND (not detected (integration peak area <1.0%)) | ND (not detected (integration peak area <1.0%)) | ND (not detected (integration peak area <1.0%)) |
| 0.37 | 5.56 | 21.0^a % | 34.6^a % | 25.1^a % | 25.4^a % | 24.10^b % | 0.27 | 13.7 | O=c1[nH]c(=O)n([C@@H]2O[C@H](COP(=O)(O)OP(=O)(O)OP(=O)(O)O)[C@@H](O)[C@@H]2F)cc1I [FIAU-TP, fialuridine triphosphate, reference compound] | ND (not detected (integration peak area <1.0%)) | ND (not detected (integration peak area <1.0%)) | 1.1^b % |
